MrgX1 agonist – agonists of human MrgX1 receptor; AID 588627; B-score at 10 µM; MrgX1-HEK293 cells, Fluo-4 calcium fluorescence, agonist mode; active compounds read high; 0.44% of 310,000 active;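 active means calcium response B-score plate-corrected fluorescence ratio at least 3 library SD, with starting fluorescence B-score inside 5 SD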
Target sequence (Q96LB2 whole entry, looked up): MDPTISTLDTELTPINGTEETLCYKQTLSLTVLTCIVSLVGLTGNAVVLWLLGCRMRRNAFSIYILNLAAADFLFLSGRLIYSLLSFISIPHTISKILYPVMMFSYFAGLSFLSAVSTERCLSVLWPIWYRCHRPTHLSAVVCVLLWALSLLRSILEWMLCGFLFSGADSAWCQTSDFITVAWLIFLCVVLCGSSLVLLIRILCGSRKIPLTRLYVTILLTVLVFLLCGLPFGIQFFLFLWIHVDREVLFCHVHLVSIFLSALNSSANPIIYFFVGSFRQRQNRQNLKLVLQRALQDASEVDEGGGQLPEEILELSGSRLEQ
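Material: MrgX1-expressing HEK293 cells / Dosing: compound as first of three additions / Incubation: overnight seeding, then 1 h dark dye loading / Signal: Fluo-4 NW calcium fluorescence / Evaluation: B-scored fluorescence response ratio / Benchmarks: positive and negative control wells on each plate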
MrgX1 antag – human MrgX1 receptor antagonism, primary screen. MRGX1-HEK293 calcium flux, Fluo-4, BAM8-22 antagonism; active compounds read low. B-score at 10 µM. 1.3% of 310,000 active;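 active means calcium-response B-score plate-corrected more than 3 library SD below zero, starting fluorescence within 5 deviations, no agonist response on first addition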;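 further: peak minus trough fluorescence over baseline after final BAM8-22 challenge near maximal dose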
RGS4 block – inhibitors of human RGS4 | B-score at 10 µM | AID 463165 | 0.45% of 310,000 active | HEK293 M3R/RGS4 inducible, Fluo-4 calcium flux; active compounds read high; triggered by carbachol at its EC20 | P49798;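 active means B-score, a plate-corrected calcium signal, over three deviations above library mean, with baseline fluorescence within five deviations of library mean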;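 further: RGS4 expression induced by doxycycline in cells with stable M3 receptor; B-score is computed from the integrated fluorescence ratio over baseline after carbachol; higher B-score means a larger calcium signal and so more RGS4 inhibition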
Target sequence (P49798 whole entry, looked up): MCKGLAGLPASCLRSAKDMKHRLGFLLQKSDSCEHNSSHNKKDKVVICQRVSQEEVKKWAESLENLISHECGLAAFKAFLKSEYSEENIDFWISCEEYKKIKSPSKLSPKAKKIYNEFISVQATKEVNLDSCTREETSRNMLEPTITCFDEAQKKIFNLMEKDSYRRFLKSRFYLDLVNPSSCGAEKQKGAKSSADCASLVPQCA
MrgX1 PAM – human MrgX1 positive allosteric modulation, primary screen | MrgX1-HEK293, Fluo-4 calcium flux, FDSS; active compounds read high | B-score at 10 µM | 0.63% of 310,000 active;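 active means plate-corrected calcium response at least 3 library SD above typical, normal starting fluorescence, not activating the receptor alone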;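 further: compound read alongside a low EC10 to EC30 dose of BAM8-22 agonist; peak minus trough fluorescence over baseline measured at the second addition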
RGS4 pot – potentiators or activators of RGS4 | HEK293 M3R/inducible RGS4, carbachol calcium flux Fluo4; active compounds read low | B-score at 10 µM | 0.92% of 310,000 active | AID 463111;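 active means B-score of the integrated calcium signal more than 4 SD below the library mean, with starting fluorescence not abnormally high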;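 further: negative B-score means reduced calcium response which marks RGS4 activation or potentiation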
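System: HEK293 FlpIn-TREx cells, stable M3R, doxycycline-inducible RGS4. Timing: overnight RGS4 induction, 30 min dye load 37 °C, 20 min compound RT. Also added: carbachol, ECmax concentration. Measured by: Fluo4 fluorescence kinetic imaging of calcium. Evaluation: integrated calcium ratio converted to B score.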
MrgX1 ant reconf – confirmation of human MrgX1 receptor antagonists | shares compounds with MrgX1 antag | MrgX1-HEK293, BAM8-22 calcium flux, Fluo-4; active compounds read low | remaining BAM8-22 calcium response % of control (active compounds read low), % at 10 µM | 19% of 2,300 active;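 active means remaining agonist calcium response no higher than 100% minus 3 SD of agonist-only control wells, with starting fluorescence near control levels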;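 further: agonist BAM8-22 given at a near maximal EC90 to ECmax level; peak minus minimum fluorescence divided by baseline after agonist addition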
HEK293 Ca flux – MrgX1 antagonist counter-screen hit in parental HEK293 cells. shares compounds with MrgX1 antag. Fluo-4 calcium fluorescence, FDSS. fluorescence ratio F(max-min)/F0 at 10 µM. 2% of 4,000 active. AID 624111;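 active means duplicate-averaged calcium fluorescence ratio at least three times the standard deviation of buffer wells, a nonspecific response in parental cells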
HEK293 Ca counter – counter-screen for MrgX1 allosteric activators: effect in parental HEK293 cells; shares compounds with MrgX1 antag; parental HEK293 calcium flux, Fluo-4 fluorescence ratio; active compounds read high; fluorescence ratio F(max-min)/F0 at 10 µM; 0.4% of 4,000 active; AID 624114;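 active means calcium fluorescence ratio, averaged over duplicates, at least 3 SD of the buffer-well ratio, meaning a nonspecific response in receptor-free cells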;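 further: untransfected parental HEK293 lacking MrgX1 used as counterscreen for MrgX1 allosteric activators; fluorescence change taken during the second addition on a kinetic imager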
HEK293 Ca cntr2 – MrgX1 activator counter-screen hit in parental HEK293 cells | fluorescence ratio F(max-min)/F0 at 10 µM | Fluo-4 calcium fluorescence (FDSS); active compounds read high | 8.7% of 4,000 active | shares compounds with MrgX1 antag | AID 624115;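 active means calcium fluorescence ratio at least three times the spread of buffer wells, meaning a non-specific response in parental cells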
* marks the source's active call; other numbers are inactive results; i = inactive; x = not tested or not shown. Most compounds without a hit are left out; they make up all but 3.5% or so of the library.

SMILES	MrgX1 agonist	MrgX1 antag	RGS4 block	MrgX1 PAM	RGS4 pot	MrgX1 ant reconf	HEK293 Ca flux	HEK293 Ca counter	HEK293 Ca cntr2
Cc1cc(C(=O)NC2CCCCC2)c2cc(F)ccc2n1	i	i	i	i	i	x	x	x	x
C=CCNC(=O)c1ccc(-n2cccc2)cc1	i	-8*	i	i	i	i	i	i	i
Cc1ccc(NC(=O)C2CCN(S(=O)(=O)c3ccc4c(c3)CCCC(=O)N4)CC2)cc1N(C)C	i	i	i	i	i	x	x	x	x
COc1ccc(-c2noc(N3CCCC(C(=O)Nc4ccc(F)cc4F)C3)n2)cc1 (configuration not stated)	i	-4.6*	i	i	i	i	i	i	i
Cn1nc(N)c2c(-c3ccc(Cl)cc3)c(C#N)c(N)nc21	i	-4.7*	i	i	i	i	i	i	i
O=C1CCc2ccccc2N1	i	i	i	i	i	x	x	x	x
O=C1Nc2ccccc2/C1=C/c1ccccc1Cl	i	i	i	i	i	x	x	x	x
O=C(Nc1ccc2c(c1)OCO2)N1CCN(c2ccc(F)cc2)CC1	i	-4.7*	i	i	i	83%*	i	i	i
O=C(c1ccc(Cl)c(S(=O)(=O)N2CCCCCC2)c1)N1CCN(c2ccccc2O)CC1	i	-4.8*	i	i	i	80%*	i	i	i
CCOC(=O)C1=C(O)CSC1=Nc1ccc(C)cc1	i	-5.7*	i	i	i	i	i	i	i
CCN1CCN(C(=O)CN(CC)S(=O)(=O)c2ccc(F)cc2)CC1	i	i	i	i	i	x	x	x	x
O=C1CC(N2CCC(O)(c3ccc(Br)cc3)CC2)C(=O)N1c1ccc(Cl)cc1 (configuration not stated)	i	-6.5*	i	i	i	i	i	i	i
COc1ccc(N(CC(=O)O)S(=O)(=O)c2cccnc2)cc1	i	-6.8*	i	i	i	i	i	i	i
CCC(C)(CC(=O)Nc1nccs1)c1ccccc1 (configuration not stated)	i	i	i	i	i	x	x	x	x
O=C(c1ccc2nc(-c3ccco3)c(-c3ccco3)nc2c1)N1CCN(c2ncccn2)CC1	i	-6*	i	i	i	83%*	i	i	i
CC(=O)c1ccccc1NC(=O)c1ccc2c(c1)NC(=O)C(C)S2 (configuration not stated)	i	i	i	i	i	x	x	x	x
CCCCNc1c(-c2ccc(SC3CCCCC3)cc2)nc2ccccn12	i	i	i	i	i	x	x	x	x
CCOC(=O)c1cc(-c2ccccc2)n(Cc2cc(CC)no2)n1	i	-5.5*	i	i	i	i	i	i	i
O=C(c1cccc(-n2cccc2)c1)N1CCN(S(=O)(=O)c2c(F)cccc2F)CC1	i	-6.1*	i	i	i	i	i	i	i
c1ccc(Nc2nc(NCC3CCCO3)c3ccccc3n2)cc1 (configuration not stated)	i	-5.1*	i	i	i	38%*	i	i	i
Cn1cc(CC(=O)Nc2cccc(C#N)c2)c2ccccc21	i	-4.6*	i	i	i	i	i	i	i
CCOc1ccccc1N1CCN(C(=O)CCCN2C(=O)c3cccc4cccc(c34)C2=O)CC1	i	-5.5*	i	i	i	i	i	i	i
CCOc1cc(/C=C(\C#N)C(=O)Nc2cccc(C(=O)O)c2)cc(Br)c1OC(=O)c1ccc(OC)cc1	i	-10*	i	i	-8.1*	i	i	i	50*
CCN(C(=O)Cc1c(C(=O)O)n(C)c2ccccc12)c1ccc(F)cc1	i	-5*	i	i	i	i	i	i	i
CCCCn1c(-c2ccco2)nc2oc3ccccc3c(=O)c2c1=O	i	i	i	i	i	x	x	x	x
SMILES	MrgX1 agonist	MrgX1 antag	RGS4 block	MrgX1 PAM	RGS4 pot	MrgX1 ant reconf	HEK293 Ca flux	HEK293 Ca counter	HEK293 Ca cntr2
CSc1ccc(CNC(=O)Cc2ccc(NC(=O)C3=C(C)OCCS3)cc2)cc1	i	i	i	i	i	x	x	x	x
CCOC(=O)CC1C(=O)NCCN1S(=O)(=O)c1ccc(NC(C)=O)cc1 (configuration not stated)	i	-6.5*	i	i	i	i	i	i	i
O=C(Nc1ccc(Cl)cc1)N(Cc1cccnc1)Cc1ccco1	i	-5.7*	i	i	i	i	i	i	i
CCOc1ccccc1NC(=O)CCC(=O)Nc1ccc2nc(N3CCN(C)CC3)cc(C)c2c1	i	-5.1*	i	i	i	i	i	i	i
COc1cc([N+](=O)[O-])ccc1NC(=O)CSc1nccn1C	i	i	i	i	i	x	x	x	x
CC(=O)c1ccc(OCCCC(=O)NC2CCCc3ccccc32)cc1 (configuration not stated)	i	i	i	i	i	x	x	x	x
CC12CCCC[C@@H]1CCC1C2CCC2(C)C1CC[C@@]2(O)CNCCO (some centres not stated)	i	-7.8*	i	i	i	i	i	i	i
COC(=O)C1=C(C)NC(=S)N(C(C)=O)C1c1ccc(OC)c(OC)c1 (configuration not stated)	i	i	i	i	i	x	x	x	x
COC(=O)c1ccc(C2C(C(=O)c3cc4ccccc4o3)=C(O)C(=O)N2c2cc(C)on2)cc1 (configuration not stated)	i	-5.2*	i	i	i	82%*	i	i	i
CCOC(=O)c1cnc(SC)nc1Oc1cccc(NS(=O)(=O)c2ccc(F)cc2)c1	i	-6.8*	i	i	i	i	i	i	i
N/C(=N\N=C\c1cccs1)SC1CC(=O)N(c2ccc(Br)cc2)C1=O (configuration not stated)	i	i	i	i	i	x	x	x	x
CCCCC1CCC(C(=O)N(C)CC(=O)Nc2cccc(F)c2)CC1 (configuration not stated)	i	-5.4*	i	i	i	i	i	i	i
CCOC(=O)C1=C(C)NC(=S)NC1c1ccc(-c2ccc(Cl)cc2)o1 (configuration not stated)	i	-4.8*	i	i	i	i	i	i	i
O=C(CSc1nc2ccccc2[nH]1)Nc1ccc(F)cc1	i	i	i	i	i	x	x	x	x
Cc1ccc(C)c(C(=O)Nc2ccncc2)c1	i	i	i	i	i	x	x	x	x

Screening data as filed in PubChem.
